Activity calls are given as the source filed them. The calls are words filed in the database; no cut-off is given here.
Molecular target: Histone acetyltransferase p300 (Homo sapiens) (UniProt Q09472)
Sequence (Q09472 whole entry, the tested form may be a part): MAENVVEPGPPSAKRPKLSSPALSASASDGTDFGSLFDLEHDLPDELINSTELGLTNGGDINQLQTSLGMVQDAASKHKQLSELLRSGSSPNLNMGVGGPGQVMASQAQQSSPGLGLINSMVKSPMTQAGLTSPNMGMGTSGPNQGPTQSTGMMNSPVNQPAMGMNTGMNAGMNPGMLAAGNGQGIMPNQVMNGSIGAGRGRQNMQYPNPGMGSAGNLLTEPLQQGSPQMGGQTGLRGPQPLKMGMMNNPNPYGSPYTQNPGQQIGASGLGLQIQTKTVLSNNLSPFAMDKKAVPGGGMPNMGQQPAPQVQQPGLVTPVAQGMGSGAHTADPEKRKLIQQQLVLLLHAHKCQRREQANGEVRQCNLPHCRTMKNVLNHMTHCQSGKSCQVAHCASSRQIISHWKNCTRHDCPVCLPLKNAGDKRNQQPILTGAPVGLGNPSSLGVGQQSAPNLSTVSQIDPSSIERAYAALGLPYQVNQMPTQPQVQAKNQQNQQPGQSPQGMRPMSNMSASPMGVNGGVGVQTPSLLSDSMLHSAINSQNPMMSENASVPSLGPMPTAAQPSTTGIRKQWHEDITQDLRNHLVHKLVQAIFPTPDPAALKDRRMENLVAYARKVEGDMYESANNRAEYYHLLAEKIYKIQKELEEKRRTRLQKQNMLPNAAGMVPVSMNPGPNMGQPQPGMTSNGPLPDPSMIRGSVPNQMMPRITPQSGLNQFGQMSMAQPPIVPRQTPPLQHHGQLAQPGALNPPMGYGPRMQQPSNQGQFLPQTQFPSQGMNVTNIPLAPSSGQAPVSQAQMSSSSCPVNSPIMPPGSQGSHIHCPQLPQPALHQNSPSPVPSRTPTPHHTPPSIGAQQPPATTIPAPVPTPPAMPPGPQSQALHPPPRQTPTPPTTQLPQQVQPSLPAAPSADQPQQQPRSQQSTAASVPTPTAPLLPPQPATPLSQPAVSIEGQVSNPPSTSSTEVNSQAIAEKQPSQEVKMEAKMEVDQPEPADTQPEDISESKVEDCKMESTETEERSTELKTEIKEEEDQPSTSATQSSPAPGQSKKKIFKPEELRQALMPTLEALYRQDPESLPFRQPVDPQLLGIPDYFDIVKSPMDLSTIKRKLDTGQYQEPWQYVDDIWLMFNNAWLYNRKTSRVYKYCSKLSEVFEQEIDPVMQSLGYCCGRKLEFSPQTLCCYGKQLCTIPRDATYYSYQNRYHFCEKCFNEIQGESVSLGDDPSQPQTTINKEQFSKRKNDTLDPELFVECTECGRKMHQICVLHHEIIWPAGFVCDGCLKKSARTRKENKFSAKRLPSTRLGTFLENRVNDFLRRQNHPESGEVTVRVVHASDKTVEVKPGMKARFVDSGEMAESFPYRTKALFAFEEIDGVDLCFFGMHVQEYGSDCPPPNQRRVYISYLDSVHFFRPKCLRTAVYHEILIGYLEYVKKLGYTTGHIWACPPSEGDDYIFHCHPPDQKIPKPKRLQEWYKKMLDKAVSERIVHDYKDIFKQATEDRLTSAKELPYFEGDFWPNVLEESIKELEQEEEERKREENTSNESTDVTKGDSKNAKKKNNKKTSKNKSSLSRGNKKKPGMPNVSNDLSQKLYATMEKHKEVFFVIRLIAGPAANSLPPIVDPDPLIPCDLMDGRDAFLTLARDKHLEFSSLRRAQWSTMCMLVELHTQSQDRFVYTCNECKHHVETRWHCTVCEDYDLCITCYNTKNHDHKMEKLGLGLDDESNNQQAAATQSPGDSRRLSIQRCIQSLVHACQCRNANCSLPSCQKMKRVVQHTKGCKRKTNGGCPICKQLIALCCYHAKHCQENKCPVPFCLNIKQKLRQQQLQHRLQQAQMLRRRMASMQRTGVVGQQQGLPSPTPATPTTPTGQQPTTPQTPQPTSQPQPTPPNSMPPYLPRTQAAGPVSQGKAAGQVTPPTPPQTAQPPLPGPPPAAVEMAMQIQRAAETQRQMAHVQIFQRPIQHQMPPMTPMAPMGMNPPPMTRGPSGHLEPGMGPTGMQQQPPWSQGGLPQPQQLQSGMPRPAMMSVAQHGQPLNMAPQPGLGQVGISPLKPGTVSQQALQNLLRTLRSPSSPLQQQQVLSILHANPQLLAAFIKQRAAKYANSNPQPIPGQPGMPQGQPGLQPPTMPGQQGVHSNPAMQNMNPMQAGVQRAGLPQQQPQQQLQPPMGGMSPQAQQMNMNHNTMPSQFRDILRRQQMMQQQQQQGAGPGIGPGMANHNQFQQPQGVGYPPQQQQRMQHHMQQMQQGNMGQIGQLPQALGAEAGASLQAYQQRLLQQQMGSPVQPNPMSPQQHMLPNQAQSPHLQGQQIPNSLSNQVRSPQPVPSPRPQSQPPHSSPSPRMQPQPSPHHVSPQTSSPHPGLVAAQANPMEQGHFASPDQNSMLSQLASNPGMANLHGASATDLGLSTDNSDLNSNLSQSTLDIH
Assay: Inhibition of P300 CH1 domain-mediated HIF1 transcriptional activity in human LN229-V6R cells assessed as reduction in luciferase activity incubated for 1 hr under normoxia followed by 24 hrs under hypoxia by reporter gene assay
Type: cell-based
Conditions: not given
Outline: (§1)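 LN229-V6R cells carry a stably integrated hypoxia/HIF-inducible luciferase reporter. 3 × 10⁴ cells/well in DMEM with 10% serum, 24 h normoxia. Compound at 2.5, 5.0 or 10.0 μM in 1% DMSO, 1 h at 37 °C, then 24 h at 1% O2. Lysates mixed with luciferase substrate and read by luminometry, expressed as % of untreated control. Triplicates.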
With `CC(C)CN(Cc1cc(O)c2c(c1)C=CC(C)(C)O2)S(=O)(=O)c1ccccn1` the inhibition was “Dose-dependent effect”. In the case of `CC(C)CN(Cc1ccc2c(c1)C=CC(C)(C)O2)S(=O)(=O)c1nccs1`, the inhibition is reported as “Dose-dependent effect”. In the case of `CC1(C)C=Cc2cc(CN(C3CC3)S(=O)(=O)c3ccccn3)ccc2O1`, the inhibition is reported as “Dose-dependent effect”. With `CC(C)CN(Cc1ccc2c(c1)C=CC(C)(C)O2)S(=O)(=O)c1ccccn1` the inhibition was “Dose-dependent effect”. With `CC1(C)C=Cc2cc(CN(C3CCCC3)S(=O)(=O)c3ccccn3)ccc2O1` the inhibition was “Dose-dependent effect”. For `CC(C)CN(Cc1ccc2c(c1)C=CC(C)(C)O2)S(=O)(=O)c1ccncc1`, the inhibition was “Dose-dependent effect”.

Tested on: LN-229
Assay: Inhibition of luciferase activity in human LN229-Lux cells at 2.5 to 10 uM incubated for 1 hr under normoxia followed by 24 hrs under hypoxia by reporter gene assay
Type: functional, cell-based
Conditions: not given
With `CC(C)CN(Cc1cc(O)c2c(c1)C=CC(C)(C)O2)S(=O)(=O)c1ccccn1` the inhibition was “inactive”. In the case of `CC(C)CN(Cc1ccc2c(c1)C=CC(C)(C)O2)S(=O)(=O)c1nccs1`, the inhibition is reported as “inactive”. With `CC1(C)C=Cc2cc(CN(C3CC3)S(=O)(=O)c3ccccn3)ccc2O1` the inhibition was “inactive”. With `CC(C)CN(Cc1ccc2c(c1)C=CC(C)(C)O2)S(=O)(=O)c1ccccn1` the inhibition was “inactive”. With `CC1(C)C=Cc2cc(CN(C3CCCC3)S(=O)(=O)c3ccccn3)ccc2O1` the inhibition was “inactive”. For `CC(C)CN(Cc1ccc2c(c1)C=CC(C)(C)O2)S(=O)(=O)c1ccncc1`, the inhibition was “inactive”. With `CO[C@H]1/C=C\C=C(/C)C(=O)NC2=CC(=O)C(NCCN(C)C)=C(C[C@@H](C)C[C@H](OC)[C@H](O)[C@@H](C)/C=C(\C)[C@@H]1OC(N)=O)C2=O` (stereo in doubt) the inhibition was “Active”.

Tested on: not listed separately
Assay: 1-Octanol-phosphate buffer distribution coefficient, log P of the compound at pH 7.4 by HPLC analysis
Type: physicochemical
Conditions: not given
Outline: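 Eluent methanol:water:triethylamine 70:30:0.1 at 2 mL/min, UV 254/280 nm. Calibrated with aniline, benzene, toluene and chlorobenzene plus two shake-flask-measured reference sulfonamides.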
Work on `CC(C)CN(Cc1cc(O)c2c(c1)C=CC(C)(C)O2)S(=O)(=O)c1ccccn1` yielded a logD of 1.3. `CC(C)CN(Cc1ccc2c(c1)C=CC(C)(C)O2)S(=O)(=O)c1nccs1` gave a logD of 4.4. For `CC1(C)C=Cc2cc(CN(C3CC3)S(=O)(=O)c3ccccn3)ccc2O1`, the logD was 3. For `CC(C)CN(Cc1ccc2c(c1)C=CC(C)(C)O2)S(=O)(=O)c1ccccn1`, the logD was 4.1. Work on `CC1(C)C=Cc2cc(CN(C3CCCC3)S(=O)(=O)c3ccccn3)ccc2O1` yielded a logD of 3.8. `CC(C)CN(Cc1ccc2c(c1)C=CC(C)(C)O2)S(=O)(=O)c1ccncc1` gave a logD of 3.6.

Tested on: Liver
Assay: Half life in mouse liver homogenate by HPLC analysis at pH 7.4
Type: ADME, tissue-based
Conditions: in vitro
Outline: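 Mouse liver homogenate in PBS pH 7.4 (1:2 w/v) incubated with 20 μM compound at 37 °C with shaking. Timed samples extracted with acetonitrile and analysed by C8 HPLC-PDA with 2 μM α-naphthoflavone internal standard, linear range 1-50 μM. Triplicates.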
In the case of `CC(C)CN(Cc1cc(O)c2c(c1)C=CC(C)(C)O2)S(=O)(=O)c1ccccn1`, the t1/2 is reported as 15 h.

Molecular target: Histone acetyltransferase p300 (Homo sapiens) (UniProt Q09472)
Assay: Inhibition of P300 CH1 domain-mediated HIF1 transcriptional activity in human LN229-V6R cells assessed as remaining activity at 2.5 uM incubated for 1 hr under normoxia followed by 24 hrs under hypoxia by luciferase reporter gene assay
Type: cell-based
Conditions: not given
Outline: as §1
For `CC(C)CN(Cc1cc(O)c2c(c1)C=CC(C)(C)O2)S(=O)(=O)c1ccccn1`, the Activity was 43%. Work on `CC(C)CN(Cc1ccc2c(c1)C=CC(C)(C)O2)S(=O)(=O)c1nccs1` yielded an Activity of 78%. `CC1(C)C=Cc2cc(CN(C3CC3)S(=O)(=O)c3ccccn3)ccc2O1` showed an Activity of 71%. With `CC(C)CN(Cc1ccc2c(c1)C=CC(C)(C)O2)S(=O)(=O)c1ccccn1` the Activity was 85%. Molecule `CC1(C)C=Cc2cc(CN(C3CCCC3)S(=O)(=O)c3ccccn3)ccc2O1` has an Activity of 60%. `CC(C)CN(Cc1ccc2c(c1)C=CC(C)(C)O2)S(=O)(=O)c1ccncc1` showed an Activity of 63%.
